# According to publication PMC7194030 (Science translational medicine, 2019):
# Counter-ions that a name gives are not always drawn. Like-named read-outs stand apart in the source and are kept apart here.
# Legend:
# murine BFU-Es [1] = assay: Mouse BFU-E culture system; format: cell-based; conditions: for BFU-E expansion: purified murine fetal liver BFU-Es, cell numbers counted days 0 to 9; for Percentage of Ter119+ cells with or without compound: day 14 of culture, flow cytometry
# Summary of the method: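 Cells are counted from day 0 to day 9 (three distinct samples; two-way ANOVA). At end of culture, cells are stained with anti-Ter119 and Ter119+ percentage is measured by flow cytometry (three samples; one-tailed t test).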
# C57bl/6 mice [2] = assay: Pharmacodynamics study; format: in vivo, mouse
# Summary of the method: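 PHZ hemolytic anemia model: female C57bl/6 mice, 8–10 weeks old, randomised to groups and given test compound at different doses or DMSO control intraperitoneally every day. Anemia induced with intraperitoneal PHZ (60 mg/kg). Complete blood counts taken. 7 to 10 mice per group.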
# [3] = tested on: Mx1-Cre Srsf2P95H/WT MDS mice; format: in vivo; conditions: for BFU-E self-renewal (splenic BFU-E colonies): daily treatment
# BFU-Es = assay: cAMP assay in BFU-Es; format: cell-based, mouse; conditions: PD102807 3 nM, forskolin 10 μM, 45 min
# Summary of the method: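 Sorted murine fetal-liver BFU-Es are exposed for 45 min to DMSO, 3 nM test compound, or 10 μM forskolin. Cells are lysed in 0.1 M HCl (20 min, room temperature) and cleared at 15,000g for 10 min. Samples are neutralized, acetylated, and run in a competitive cAMP immunoassay (antibody, then cAMP-HRP, 1 h each; HRP developer 1 h). The reaction is stopped with 1 M HCl and read at OD 450 nm.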
# murine BFU-Es [4] = assay: RNA-seq of cultured BFU-Es; format: cell-based, mouse; conditions: 100 μM oxyphenonium bromide or 3 nM PD102807
# Summary of the method: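 BFU-Es FACS-sorted from E14.5 mouse fetal liver and cultured at 37°C in serum-free SFEM II with SCF, EPO, IGF-1 and dexamethasone. Treatments: test compound (100 μM or 3 nM), 100 nM dexamethasone, or DMSO. RNA extracted with a column kit, Illumina libraries prepared, sequenced on HiSeq 2500. Three to six replicates.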
# CFU-E = assay: Mouse CFU-E culture system; format: cell-based
# human CD34+ HSPC = assay: Human CD34+ HSPC erythroid differentiation culture system; format: cell-based; conditions: for Formation of BFU-E colonies: human CD34+ HSPC; for Erythroid cell expansion: human CD34+ HSPC from healthy donors
# [5] = tested on: CD34+ cells from patients with MDS; assay: Erythroid differentiation culture of CD34+ cells from patients with MDS; format: cell-based, human
# Summary of the method: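 MDS patient CD34+ cells (eight patients) are cultured in SFEM with rhSCF 20 ng/ml, rhIL-3 5 ng/ml, EPO 1 U/ml and dexamethasone 1 nM, with DMSO or 3 nM test compound. Read-outs: relative cell expansion, CD235a+ fraction by flow cytometry, annexin V apoptosis, and May-Grünwald–Giemsa cytospin morphology. One-tailed t test.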
# C57bl/6 mice [6] = conditions: in vivo
# [7] = biological target: human recombinant CHRM4 receptor (Homo sapiens, UniProt P08173); conditions: protein binding assay, IC50 on CHRM1-5
# murine BFU-Es [8] = assay: BFU-E colony formation assay of cultured murine BFU-Es; format: cell-based, mouse; conditions: colonies counted on day 9 of colony formation assay
# Summary of the method: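 BFU-Es (lin−Ter119−CD16/CD32−Sca-1−CD41−c-Kit+CD71/Cd24a10%low) are FACS-sorted from E14.5 C57bl/6 fetal liver. Cells are then plated in MethoCult SF M3436, and colonies are counted on day 9. Nine distinct samples; one-tailed t test.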
# Chain of human recombinant CHRM4 receptor (P08173 whole entry): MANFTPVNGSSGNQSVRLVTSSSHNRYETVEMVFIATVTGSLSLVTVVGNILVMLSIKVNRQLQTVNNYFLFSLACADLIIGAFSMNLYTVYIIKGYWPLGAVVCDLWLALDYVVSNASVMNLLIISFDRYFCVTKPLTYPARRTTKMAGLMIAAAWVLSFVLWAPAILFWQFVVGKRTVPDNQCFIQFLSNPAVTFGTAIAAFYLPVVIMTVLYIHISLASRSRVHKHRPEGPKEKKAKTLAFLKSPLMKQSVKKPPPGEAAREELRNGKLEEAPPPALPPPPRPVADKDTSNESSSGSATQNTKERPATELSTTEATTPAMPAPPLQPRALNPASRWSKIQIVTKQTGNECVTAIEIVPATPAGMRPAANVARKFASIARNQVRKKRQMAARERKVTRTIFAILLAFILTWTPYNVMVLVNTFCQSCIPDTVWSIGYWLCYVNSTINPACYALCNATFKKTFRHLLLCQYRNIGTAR
compound,measurement,setting,value
Cc1ccccc1C(OCCN(C)C)c1ccccc1 (stereo not shown) [orphenadrine citrate],BFU-E expansion,murine BFU-Es [1],triggered BFU-E expansion
same,Anti-anemia minimal effective dose,C57bl/6 mice [2],100 mg/kg
same,BFU-E self-renewal (splenic BFU-E colonies),[3]; MDS mice,promoted BFU-E self-renewal
same,Tolerability in vivo,"[3]; mouse, in vivo",well tolerated
same,White blood cell or platelet production,"[3]; mouse, in vivo",no influence
CCCCCCOC(=O)[C@]1(O)C[C@@H]2O[C@@]1(C)n1c3ccccc3c3c4c(c5c6ccccc6n2c5c31)C(=O)NC4 [KT5720],Effect on CHRM4 antagonist-induced BFU-E expansion,"murine BFU-Es [1]; 2 μM KT5720 with 3 nM PD102807, day 9",blocked CHRM4 antagonist–induced BFU-E expansion
C=C[C@@]1(C)CC(=O)[C@]2(O)[C@@]3(C)[C@@H](O)CCC(C)(C)[C@@H]3[C@H](O)[C@H](OC(C)=O)[C@@]2(C)O1 [forskolin],BFU-E expansion,murine BFU-Es [1],promoted BFU-E expansion
same,cAMP concentration in BFU-Es relative to DMSO,BFU-Es,increased in concentration
CCOC(=O)c1c(C)[nH]c2ccc3c(c12)CN1CCc2cc(OC)ccc2C1O3 (stereo not shown) [PD102807],Percentage of Ter119+ cells with or without compound,murine BFU-Es [1],no difference
same,BFU-E expansion,murine BFU-Es [1],promoted BFU-E expansion at nanomolar concentrations
same,BFU-E gene signature expression,murine BFU-Es [4],up-regulated a gene signature characteristic of BFU-Es
same,CFU-E proliferation,CFU-E,no effect
same,Formation of BFU-E colonies,human CD34+ HSPC,increased formation of BFU-E colonies
same,Erythroid cell expansion,human CD34+ HSPC,expanded erythroid cells
same,Cell survival or differentiation with and without compound,[5]; 3 nM PD102807,no difference
same,Production of erythroid cells,"[5]; 3 nM PD102807, eight patients",increased production of erythroid cells
same,Maximal tolerated dose,C57bl/6 mice [6]; mouse,100 mg/kg
same,Anti-anemia minimal effective dose,C57bl/6 mice [2],100 mg/kg
same,Tolerability in vivo,[3]; MDS mice,well tolerated
same,"Weight loss, liver or kidney function",[3]; MDS mice,no substantial effects
same,White blood cell or platelet production,[3]; MDS mice,no influence
same,BFU-E self-renewal (splenic BFU-E colonies),[3]; MDS mice,promoted BFU-E self-renewal
same,cAMP concentration in BFU-Es relative to DMSO,BFU-Es,increased in concentration
same,Selectivity for CHRM4 over other muscarinic acetylcholine receptors,[7],selectively inhibits CHRM4 over other muscarinic acetylcholine receptors
CC[N+](C)(CC)CCOC(=O)C(O)(c1ccccc1)C1CCCCC1 (stereo not shown) [oxyphenonium bromide],BFU-E expansion and erythrocyte production,murine BFU-Es [1]; 100 μM oxyphenonium bromide,prolonged expansion resulting in increased production of erythrocytes
same,Percentage of Ter119+ cells with or without compound,murine BFU-Es [1],no difference
same,BFU-E expansion,murine BFU-Es [1],triggered BFU-E expansion
same,Formation of BFU-E colonies,murine BFU-Es [8],increased formation of BFU-E colonies
same,BFU-E gene signature expression,murine BFU-Es [4],up-regulated a gene signature characteristic of BFU-Es
same,Formation of BFU-E colonies,human CD34+ HSPC,increased formation of BFU-E colonies
same,Erythroid cell expansion,human CD34+ HSPC,expanded erythroid cells
same,Maximal tolerated dose,"C57bl/6 mice [6]; female, C57bl/6, mouse, 7 days",50 mg/kg
same,Anti-anemia minimal effective dose,C57bl/6 mice [2],25 mg/kg
same,BFU-E self-renewal (splenic BFU-E colonies),[3]; MDS mice,promoted BFU-E self-renewal
